According to ChEMBL document CHEMBL1255367, “Potency of SMP-601, a novel carbapenem, in hematogenous murine bronchopneumonia caused by methicillin-resistant and vancomycin-intermediate Staphylococcus aureus” (Antimicrob Agents Chemother, 2008):
≈ marks a conversion by molar mass, not a printed value. Calls of active or inactive are those of the source. The calls are words filed in the database; no cut-off is given here.

Legend:
[1] = AUC (0 to infinity) in serum of methicillin-resistant Staphylococcus aureus infected ddY mouse at 100 mg/kg, ip administered 1 day post infection by fluorescence polarization immunoassay; assay type: ADME, organism-based; parameters: time infinity, dose 100 mg/kg, route intraperitoneal
Outline: (§1)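 Single 100 mg/kg i.p. dose given 1 day after i.v. MRSA NUMR101 agar-bead infection. Mice killed 5, 15, 30, 60, 90, 120 min after dosing, n = 3 per time point. Serum and saline lung homogenate stored at –80°C. Assayed by fluorescence polarization immunoassay (detection limit 2 µg/ml) against standard curves in pooled murine serum or lung homogenate. Parameters by moment analysis.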

[2] = tested on: Staphylococcus aureus; test: Antibacterial activity against vancomycin-intermediate Staphylococcus aureus Mu50 infected in ddY mouse assessed as survival of the mouse at 100 mg/kg, ip administered 1 day postinfection measured after 10 days; assay type: functional; conditions: route intraperitoneal
Outline: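 Cyclophosphamide-pretreated (100 mg/kg, days −3 and −1) ddY mice infected i.v. with Mu50 agar beads at 2 x 10^9 to 4 x 10^9 CFU/ml. Treated 100 mg/kg i.p. b.i.d. from day 1 for 10 days. Survival recorded daily for 10 days, n = 10, Kaplan-Meier curves.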

[3] = tested on: Staphylococcus aureus; test: Antibacterial activity against vancomycin-intermediate Staphylococcus aureus Mu50 infected in ddY mouse assessed as viable bacteria in lungs at 100 mg/kg, ip administered 1 day postinfection measured after 3 days (Rvb=9.64 +/- 0.63 log CFU/ml); assay type: functional; conditions: route intraperitoneal
[4] = tested on: Staphylococcus aureus; test: Antibacterial activity against methicillin-resistant Staphylococcus aureus NUMR101 infected in ddY mouse assessed as viable bacteria in lungs at 100 mg/kg, ip administered 1 day postinfection (Rvb=8.42 +/- 0.50 log CFU/ml); assay type: functional; conditions: route intraperitoneal
[5] = tested on: Serum; test: fAUC (0 to infinity) in serum of methicillin-resistant Staphylococcus aureus infected ddY mouse at 100 mg/kg, ip administered 1 day post infection by fluorescence polarization immunoassay; assay type: ADME, organism-based; parameters: dose 100 mg/kg, route intraperitoneal; conditions: in vivo, 24 h; outline: as §1
[6] = AUC (0 to infinity) in lung of methicillin-resistant Staphylococcus aureus infected ddY mouse at 100 mg/kg, ip administered 1 day post infection by fluorescence polarization immunoassay; assay type: ADME, organism-based; parameters: time infinity, dose 100 mg/kg, route intraperitoneal; outline: as §1
[7] = Cmax in serum of methicillin-resistant Staphylococcus aureus infected ddY mouse at 100 mg/kg, ip administered 1 day post infection by fluorescence polarization immunoassay; assay type: ADME, organism-based; parameters: dose 100 mg/kg, route intraperitoneal; outline: as §1
[8] = tested on: Serum; test: fCmax in serum of methicillin-resistant Staphylococcus aureus infected ddY mouse at 100 mg/kg, ip administered 1 day post infection by fluorescence polarization immunoassay; assay type: ADME, organism-based; parameters: dose 100 mg/kg, route intraperitoneal; conditions: in vivo, 24 h; outline: as §1
[9] = Cmax in lung of methicillin-resistant Staphylococcus aureus infected ddY mouse at 100 mg/kg, ip administered 1 day post infection by fluorescence polarization immunoassay; assay type: ADME, organism-based; parameters: dose 100 mg/kg, route intraperitoneal; outline: as §1
[10] = Half life in serum of methicillin-resistant Staphylococcus aureus infected ddY mouse at 100 mg/kg, ip administered 1 day post infection by fluorescence polarization immunoassay; assay type: ADME, organism-based; parameters: dose 100 mg/kg, route intraperitoneal; outline: as §1
[11] = Half life of free unbound fraction in serum of methicillin-resistant Staphylococcus aureus infected ddY mouse at 100 mg/kg, ip administered 1 day post infection by fluorescence polarization immunoassay; assay type: ADME, organism-based; parameters: dose 100 mg/kg, route intraperitoneal; outline: as §1
[12] = Half life in lung of methicillin-resistant Staphylococcus aureus infected ddY mouse at 100 mg/kg, ip administered 1 day post infection by fluorescence polarization immunoassay; assay type: ADME, organism-based; parameters: dose 100 mg/kg, route intraperitoneal; outline: as §1
[13] = tested on: Staphylococcus aureus; test: Antibacterial activity against vancomycin intermediate Staphylococcus aureus Mu50 by broth microdilution method; assay type: functional
Outline: (§2)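 Broth microdilution in Mueller-Hinton II broth. Inoculum 5 x 10^5 CFU/ml. Drugs dissolved in sterile water just before use.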

[14] = tested on: Serum; test: Protein binding in serum of methicillin-resistant Staphylococcus aureus infected ddY mouse at 100 mg/kg, ip; assay type: ADME, organism-based; parameters: dose 100 mg/kg, route intraperitoneal; conditions: in vivo
[15] = Ratio of AUC (0 to 24 hrs) in lung in vancomycin intermediate Staphylococcus aureus infected ddY mouse at 100 mg/kg, ip BID to MIC for methicillin-resistant Staphylococcus aureus
[16] = Half life in lung of methicillin-resistant Staphylococcus aureus infected ddY mouse at 100 mg/kg, ip administered 1 day post infection by paper disk bioassay method; assay type: ADME, organism-based; parameters: dose 100 mg/kg, route intraperitoneal
Outline: (§3)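 MRSA-infected mice, one day post-inoculation, received a single 100 mg/kg i.p. dose. Serum and lung homogenate collected at 5–120 min, n = 3 per time point. Paper disk bioassay with Bacillus subtilis ATCC 6633, triplicate, 50 µl sample. Detection limits 0.07 µg/ml (serum) and 0.12 µg/ml (lung). Standards in pooled murine matrix, linear-regression curves. Moment analysis.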

[17] = Half life of free unbound fraction in serum of methicillin-resistant Staphylococcus aureus infected ddY mouse at 100 mg/kg, ip administered 1 day post infection by paper disk bioassay method; assay type: ADME, organism-based; parameters: dose 100 mg/kg, route intraperitoneal; outline: as §3
[18] = Half life in serum of methicillin-resistant Staphylococcus aureus infected ddY mouse at 100 mg/kg, ip administered 1 day post infection by paper disk bioassay method; assay type: ADME, organism-based; parameters: dose 100 mg/kg, route intraperitoneal; outline: as §3
[19] = Cmax in lung of methicillin-resistant Staphylococcus aureus infected ddY mouse at 100 mg/kg, ip administered 1 day post infection by paper disk bioassay method; assay type: ADME, organism-based; parameters: dose 100 mg/kg, route intraperitoneal; outline: as §3
[20] = tested on: Serum; test: fCmax in serum of methicillin-resistant Staphylococcus aureus infected ddY mouse at 100 mg/kg, ip administered 1 day post infection by paper disk bioassay method; assay type: ADME, organism-based; parameters: dose 100 mg/kg, route intraperitoneal; conditions: in vivo, 24 h; outline: as §3
[21] = Cmax in serum of methicillin-resistant Staphylococcus aureus infected ddY mouse at 100 mg/kg, ip administered 1 day post infection by paper disk bioassay method; assay type: ADME, organism-based; parameters: dose 100 mg/kg, route intraperitoneal; outline: as §3
[22] = AUC (0 to infinity) in lung of methicillin-resistant Staphylococcus aureus infected ddY mouse at 100 mg/kg, ip administered 1 day post infection by paper disk bioassay method; assay type: ADME, organism-based; parameters: dose 100 mg/kg, route intraperitoneal, time infinity; outline: as §3
[23] = tested on: Serum; test: fAUC (0 to infinity) in serum of methicillin-resistant Staphylococcus aureus infected ddY mouse at 100 mg/kg, ip administered 1 day post infection by paper disk bioassay method; assay type: ADME, organism-based; parameters: dose 100 mg/kg, route intraperitoneal; conditions: in vivo, 24 h; outline: as §3
[24] = AUC (0 to infinity) in serum of methicillin-resistant Staphylococcus aureus infected ddY mouse at 100 mg/kg, ip administered 1 day post infection by paper disk bioassay method; assay type: ADME, organism-based; parameters: time infinity, dose 100 mg/kg, route intraperitoneal; outline: as §3
[25] = tested on: Staphylococcus aureus; test: Antibacterial activity against methicillin-resistant Staphylococcus aureus NUMR101 by broth microdilution method; assay type: functional; outline: as §2
[26] = T>MIC in serum of methicillin-resistant Staphylococcus aureus infected ddY mouse at 10 mg/kg, ip BID by paper disk bioassay method; assay type: functional; conditions: route intraperitoneal
[27] = fT>MIC in serum of methicillin-resistant Staphylococcus aureus infected ddY mouse at 10 mg/kg, ip BID by paper disk bioassay method; assay type: functional; conditions: route intraperitoneal
[28] = T>MIC in lung of methicillin-resistant Staphylococcus aureus infected ddY mouse at 10 mg/kg, ip BID by paper disk bioassay method; assay type: functional; conditions: route intraperitoneal
[29] = T>MIC in serum in vancomycin intermediate Staphylococcus aureus infected ddY mouse at 100 mg/kg, ip BID by paper disk bioassay method; assay type: functional; conditions: route intraperitoneal
[30] = fT>MIC in serum in vancomycin intermediate Staphylococcus aureus infected ddY mouse at 100 mg/kg, ip BID by paper disk bioassay method; assay type: functional; conditions: route intraperitoneal
[31] = T>MIC in lung in vancomycin intermediate Staphylococcus aureus infected ddY mouse at 100 mg/kg, ip BID by paper disk bioassay method; assay type: functional; conditions: route intraperitoneal
[32] = tested on: Staphylococcus aureus; test: Antibacterial activity against vancomycin intermediate Staphylococcus aureus Mu50 infected in ddY mouse assessed as decrease in lung abscesses at 100 mg/kg, ip after 3 days; assay type: functional, organism-based; parameters: dose 100 mg/kg
Outline: (§4)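 Mice pretreated with cyclophosphamide (100 mg/kg, days −3 and −1) and infected i.v. with Mu50 agar beads (4 x 10^7 to 6 x 10^7 CFU/ml). Given 100 mg/kg i.p. b.i.d. for 3 days, then sacrificed. Lungs fixed in formalin and stained with H&E. Abscesses counted per slice, lung area by cross-section paper, n = 3.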

[33] = tested on: Staphylococcus aureus; test: Antibacterial activity against vancomycin intermediate Staphylococcus aureus Mu50 infected in ddY mouse assessed as decrease in lung inflammation at 100 mg/kg, ip after 3 days; assay type: functional, organism-based; parameters: dose 100 mg/kg; outline: as §4

CN[C@H](CC(C)C)C(=O)N[C@H]1C(=O)N[C@@H](CC(N)=O)C(=O)N[C@H]2C(=O)N[C@H]3C(=O)N[C@H](C(=O)N[C@H](C(=O)O)c4cc(O)cc(O)c4-c4cc3ccc4O)[C@H](O)c3ccc(c(Cl)c3)Oc3cc2cc(c3O[C@@H]2O[C@H](CO)[C@@H](O)[C@H](O)[C@H]2O[C@H]2C[C@](C)(N)[C@H](O)[C@H](C)O2)Oc2ccc(cc2Cl)[C@H]1O [VANCOMYCIN]
AUC(0-inf) [1]: 261 µg·h/mL
Activity [2]: 20%
CFU/ml [3]: 8.72 log CFU/ml
CFU/ml [4]: 5.29 log CFU/ml
fAUC [5]: 196 µg·h/mL
AUC(0-inf) [6]: 127 µg·h/mL
Cmax [7]: 60800 ng/mL
fCmax [8]: 45.6 µg/mL
Cmax [9]: 38500 ng/mL
half-life [10]: 2.95 h
half-life [11]: 2.95 h
half-life [12]: 1.72 h
MIC [13]: 8 µg/mL (≈ 5.52 µM)
Activity [14]: 25%
AUC0-24/MIC at 10 mg/kg [15]: 31.8 µg/mL

C[C@H]1C=C(c2csc(SC3=C(C(=O)O)N4C(=O)[C@H]([C@@H](C)O)[C@H]4[C@H]3C)n2)CN1 [RAZUPENEM]
half-life [16]: 0.61 h
half-life [17]: 0.84 h
half-life [18]: 0.84 h
Cmax [19]: 18000 ng/mL
fCmax [20]: 25.81 µg/mL
Cmax [21]: 108000 ng/mL
AUC(0-inf) [22]: 28.4 µg·h/mL
fAUC [23]: 30.6 µg·h/mL
AUC(0-inf) [24]: 127 µg·h/mL
Activity [2]: 70%
CFU/ml [3]: 7.42 log CFU/ml
CFU/ml [4]: 5.5 log CFU/ml
MIC [25]: 2 µg/mL (≈ 4.91 µM)
MIC [13]: 2 µg/mL (≈ 4.91 µM)
fT>MIC [26]: 16.9
fT>MIC [27]: 2.9
fT>MIC [28]: 0
fT>MIC [29]: 28.2
fT>MIC [30]: 23.6
fT>MIC [31]: 20.3
Activity [14]: 76%
Activity [32]: Active
Activity [33]: Active
